Experimental findings from the RNAGym collection of RNA variant scans (doi:10.1126/science.aae0568) are described below.

Variants at the floor of the assay were thinned out.

First the molecules themselves.
B1: tRNA (parent)
chain: GUUCCGUUGGCGUAAUGGUAACGCGUCUCCCUCCUAAGGAGAAGACUGCGGGUUCGAGUCCCGUACGGAACG

Variants of B1 are the subject of the data set. Put plainly: yeast fitness relative to wild type (ratio to wild type); higher = fitter; tRNA-Arg(CCU), competitive growth, 37 C, YPD. The procedure, abridged:
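Changes in genotype frequencies gave Darwinian fitness relative to wild type. Frequencies were read by 100-nucleotide paired-end sequencing of gene amplicons before and after pooled Saccharomyces cerevisiae strains, carrying tRNA-Arg(CCU) gene variants at the native locus, were competed in YPD at 37°C for 24 hours in six replicates. A genotype was kept only with ≥ 100 starting reads, and estimates < 0.5 were set to 0.5.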
In the case of GUUCCGUUGGCGUAAUGGUAACGCGUCUCCGUCCUAAGGAGAUGAGUGCGGGUUCGAGUCCCGUACGGAACG, the yeast fitness was determined as 0.586. With GUUCCGUUGGCGUAAUGGUAACGCGUCUCCGUCCUAAGGAGAAGGCUGCGGGUUCGAGUCCCGUGCGGAACG the figure was 0.628; with GUUCCGUUGGCGUAAUGGUAACGCGUCUCCGUCCUCAGGAGAAGACUGCGGGUUCGAGUCCGGUACGGAACG, at most 0.5.

With GUUCCGUUGGCGUAAUGGUAACGCGUCUCCGUCCUAAGGAGGAGACUGCGGGUUCGAGUCCCGUUCCGAACG, the yeast fitness was at most 0.5. Under GUUCCGUUGGCGUAAUGGUAACGCGUCUCCGUCCUAAGGAGAAGCCUGAGGGUUCGAGUCCCGUACGGAGCG stands at most 0.5; under GUUCCGUUGGCGUAAUGGUAACGCGUCUCCGUCCUAAGGAGAAGACUGCGGGUUCGAGUCCCGUUCGGAACG, 0.799. With GUUCCGUUGGCGUAAUGGUAACGCGUCUCCGUCCUACGGAGAAGACUGCGGGUUCGUGUCCCGUACGGAACG the figure was at most 0.5. For the variant GUUCCGUUGGCGUAAUGGUAACGCGUCUCCGUCCUAAGGAGGAGACGGCGGGUUCGAGUCCCGUACGGAACG, the yeast fitness worked out at 0.573. With GUUCCGUUGGCGUAAUGGUAACGCGUCUCCGUCCUUAGGAGAAGAUUGCGGGUUCGAGUCCCGUCCGGAACG the figure was 0.74.

Turning to GUUCCGUUGGCGUAAUGGUAACGCGUCUCCGUCCUAAGGGGAAGCCUGCGGGAUCGAGUCCCGUACGGAUCG, the yeast fitness was at most 0.5. Consider GUUCCGUUGGCGUAAUGGUAACGCGUCUCCGUCCUAAGGAGAAGUCUGCGGGUUCGAGUCCCGUACGGAACG, for which the yeast fitness came out at 0.987.

For GUUCCGUUGGCGUAAUGGUAACGCGUCUCCGUCCUAAGGAGAAGCCUGCGGGUUCGAGUCCCGUACGGAACG, the yeast fitness came to 0.864. With GUUCCGUUGGCGUAAUGGUAACGCGUCUCCAUCCUAAGGAGAAGACUGCGGGUUCGAGCCCCGUACGGAACG the figure was 0.767; with GUUCCGUUGGCGUAAUGGUAACGCGUCUCCGUCCUAAGGAGAAGCCUGCGGGUUCGAGUACCAUACGGAACG, at most 0.5. GUUCCGUUGGCGUAAUGGUAACGCGUCUCCGUCCUAAGGAGGAGACUGGGGGUUCGAGUCCCGUACGGAACG: the yeast fitness is at most 0.5. With GUUCCGUUGGCGUAAUGGUAACGCGUCUCCAUCCUAAGGAGAAGACCGCGGGUUCGAGUCCCGUACAGAACG the figure was 0.544. Under GUUCCGUUGGCGUAAUGGUAACGCGUCUCCGUCCUAAGGUGAAGUCUGCGGGUUCGAGUCCAGUACGGAACG stands 0.591; under GUUCCGUUGGCGUAAUGGUAACGCGUCUCCGUCCUAAGGAGAAGACUGCGGGUUCGCGUCUCGUACGGAACG, at most 0.5; under GUUCCGUUGGCGUAAUGGUAACGCGUCUCCGUCCUAAGGAGACGACUGCGGGUUCGAGUCCCGUACGGAUCG, 0.637. Under GUUCCGUUGGCGUAAUGGUAACGCGUCUCCGUCCUAAGGAGAGGACUGCGAGUUCGAGUCCCGUACGGAACG stands 0.593; under GUUCCGUUGGCGUAAUGGUAACGCGUCUCCAUCCUAAGGAGAAGACCGCGGGUUCGAGUCCCGUACGGUACG, at most 0.5. Consider GUUCCGUUGGCGUAAUGGUAACGCGUCUCCGUCCUAAGGAGAAGACUGCGGGUUCGAGUCCCGUUCCGAACG, for which the yeast fitness is 0.567.

On to GUUCCGUUGGCGUAAUGGUAACGCGUCUCCACCCUAAGGAGAAGACUGCGGGUUCGAGUCCCGUACGGAACG, for which the yeast fitness amounted to 0.766. Regarding GUUCCGUUGGCGUAAUGGUAACGCGUCUCCAUCCAUAGGAGAAGACCGCGGGUUUGAGUCCCGUACGGAACG, the yeast fitness is 0.518. As to GUUCCGUUGGCGUAAUGGUAACGCGUCUCCAUCCUAAGGAGAAGACUGCGGGUUCGAGUCCCAUACGGAACG, the yeast fitness came out at 0.676. With GUUCCGUUGGCGUAAUGGUAACGCGUCUCCAUCCUAAGGAGAAGACUGCGGGUUCGAGUCCCCUACGGAACG the figure was 0.62; with GUUCCGUUGGCGUAAUGGUAACGCGUCUCCGUCCUAGGGAGAAGACUGCGGGUUCGAGUCCCGUACGGAACG, 0.79. Under GUUCCGUUGGCGUAAUGGUAACGCGUCUCCGUCCUAAGGAGAAGACUGCGGGUUCGGGUCCCGUACGGAACG stands 0.771; under GUUCCGUUGGCGUAAUGGUAACGCGUCUCCGUCCUAAGGAGAAGACUGCGGGUUCGUGUCCCGUACGGAACG, 0.726.

As for GUUCCGUUGGCGUAAUGGUAACGCGUCUCCGUCCUAAGGAGAAGACUGCGGGUUCGCGUCCCGUACGGAACG, the yeast fitness is 0.617. Under GUUCCGUUGGCGUAAUGGUAACGCGUCUCCGUACUAAGGAGAAGACUGCGGGUUCGAGUCCCGUACGGAACG stands 0.678. Regarding GUUCCGUUGGCGUAAUGGUAACGCGUCUCCGUCCUAAGGGGAAGAAUGCGGGUUGGAGUCCCGUACGGAACG, the yeast fitness worked out at 0.578. With GUUCCGUUGGCGUAAUGGUAACGCGUCUCCGUCCUAAGGGGAAGAAUGCGGGUCGGAGUCCCGUACGGAACG the figure was at most 0.5; with GUUCCGUUGGCGUAAUGGUAACGCGUCUCCGUCCUAAGGAGAAGACUGCGGGUUCGAGUCCCGUACGGGACG, 1.02; with GUUCCGUUGGCGUAAUGGUAACGCGUCUCCGUCCUAUGGAGAAGACUGCGGGUUCCAGUCCCGUACGGAACG, at most 0.5.

Take GUUCCGUUGGCGUAAUGGUAACGCGUCUCCAUCCUAAGGAGAAGACUGCGGGUUCGAGUCCCCUACGUAACG: the yeast fitness is at most 0.5. With GUUCCGUUGGCGUAAUGGUAACGCGUCUCCAUCCUAAGGAGAAGACUGCGGGUUCCGGUCCUGUACGGAACG the figure was at most 0.5. For GUUCCGUUGGCGUAAUGGUAACGCGUCUCCGUCCUCAGGAGAAGACUGUGGGUGCGAGUCCCGUUCGGAACG, the yeast fitness is at most 0.5. With GUUCCGUUGGCGUAAUGGUAACGCGUCUCCGUCCUAAGGAGAAGACUGCGGGUUCGAGUCCCGUACGGAGCG the figure was 0.914; with GUUCCGUUGGCGUAAUGGUAACGCGUCUCCGUCCUGAGGAGAAGACUGCGGGUUCGAGUCCCGUACGGCACG, 0.622. Under GUUCCGUUGGCGUAAUGGUAACGCGUCUCCGUCCUAUGGAGAAGACUGCGGGUUGGCGUCCCGUACGGAACG stands 0.541; under GUUCCGUUGGCGUAAUGGUAACGCGUCUCCGUCCUGAGGAGAAGACUGCGGGUUCGAGUCCCGUACGGAACG, 0.783. Under GUUCCGUUGGCGUAAUGGUAACGCGUCUCCGUCCUCAGGAGAAGACUGCGGGUUCGAGUCCCGUACGGAACG stands 0.555; under GUUCCGUUGGCGUAAUGGUAACGCGUCUCCAUCCUAAGGAGAAGACUGCGGGUUCGAGUCCCGUACGAAACG, 0.694; under GUUCCGUUGGCGUAAUGGUAACGCGUCUCCAUCCUAAGGAGAAGACUGCGGGUUCGAGUCCCGUACGCAACG, 0.648. As to GUUCCGUUGGCGUAAUGGUAACGCGUCUCCGUCCUAAGGAGAAGACUGCGGGUUCGAGUCCCGUACGGAACG, the yeast fitness turned out to be 0.939. In the case of GUUCCGUUGGCGUAAUGGUAACGCGUCUCCGUCCUAAGGAGUAGACUGCGGGUUCGAGUCCCGUAUGGAACG, the yeast fitness was found to be 0.767. With GUUCCGUUGGCGUAAUGGUAACGCGUCUCCAUCCUAAGGAGAAGACUGCGGCUUCGGGUCCCGUACGGAACG the figure was at most 0.5; with GUUCCGUUGGCGUAAUGGUAACGCGUCUCCGUCCUAAGGAGAUGACUGCGGGUUCGAGUCCCGUACGGAACG, 0.984; with GUUCCGUUGGCGUAAUGGUAACGCGUCUCCGUCCUAUGGAGAAGACUCCGGGUUCGAGUCCCGUACGGAACG, 0.528.

On to GUUCCGUUGGCGUAAUGGUAACGCGUCUCCGUCCUUAGGAAAAGCCUGCGGGUUCGAGUCCCGUACGGAACG, for which the yeast fitness was at most 0.5. Under GUUCCGUUGGCGUAAUGGUAACGCGUCUCCGUCCUAAGGAGUAGACUGCGGGUUCGAGUCCCGUACGGAACG stands 0.983.

Turning to GUUCCGUUGGCGUAAUGGUAACGCGUCUCCGUCCUCAGGAGGAGACUGCGGAUUCGAGUCCCGUACGGAACG, the yeast fitness was at most 0.5. Under GUUCCGUUGGCGUAAUGGUAACGCGUCUCCGUCCUAGGGAGAAGACUGCGGGUUCGAGUCCUCUACGGAACG stands 0.54. As to GUUCCGUUGGCGUAAUGGUAACGCGUCUCCAUCCUAAGGAGAAGACUGCGGGUUCAAGUCCCGUACGGAACG, the yeast fitness was 0.805.

In the case of GUUCCGUUGGCGUAAUGGUAACGCGUCUCCGUCCUAAGGAGAAGACUGCGGGUUCGAGUCCCGUCUGGAACG, the yeast fitness was at most 0.5.

With GUUCCGUUGGCGUAAUGGUAACGCGUCUCCGUCCUAAGGAGAAGGCUGCGGGUUCGAGUGCCGUACGGAACG, the yeast fitness was at most 0.5. Under GUUCCGUUGGCGUAAUGGUAACGCGUCUCCAUCCUAAGGAGAAGACUGCGGGUUCGAGUCCCGUACAGAACG stands 0.754. With GUUCCGUUGGCGUAAUGGUAACGCGUCUCCGUCCUAAGGUGAAGACUGCGGGUUCGAGUCCCGUACGGAACG the figure was 0.998; with GUUCCGUUGGCGUAAUGGUAACGCGUCUCCGUCCUAAGGCGAAGACUGCGGGUUCGAGUCCCGUACGGAACG, 0.718. With GUUCCGUUGGCGUAAUGGUAACGCGUCUCCGUCCUAAGGAGAGGACUGUGGGUUCGAGUCCCGUACGACACG the figure was at most 0.5; with GUUCCGUUGGCGUAAUGGUAACGCGUCUCCGUCCUAAGGAGAAGUCUGCGGGUUUGAGUCCUGUACGGAACG, 0.564. For the variant GUUCCGUUGGCGUAAUGGUAACGCGUCUCCGUCCUAAGGUGAAGCCUGCGGGUUCGAGUCCCGUACGGAACG, the yeast fitness was 0.533. GUUCCGUUGGCGUAAUGGUAACGCGUCUCCGUCCUAGGGAGAAGACUGCGGGUACGAGUCCCGUACGGAACG: the yeast fitness came to 0.681. Under GUUCCGUUGGCGUAAUGGUAACGCGUCUCCAUCCUAAGGAGAAGACUGCGGGCUCGAGUCCCGUACGGAACG stands 0.571; under GUUCCGUUGGCGUAAUGGUAACGCGUCUCCGUCCUAAGGAGUAGACUGCGGGUUCGACUCCCGUACGGAACG, 0.538; under GUUCCGUUGGCGUAAUGGUAACGCGUCUCCAUCCUAAGGAGAAGACCGCGGGUUCGAGUCCCGUACGGAACG, 0.767. With GUUCCGUUGGCGUAAUGGUAACGCGUCUCCGUCCUCAGGAGAAGAGUGCGCGUUCGAGUCCCGUACGGAACG, the yeast fitness was 0.597. Under GUUCCGUUGGCGUAAUGGUAACGCGUCUCCGUCCUAUGGAGUAGACUGCGGGUUCGAGUCCCGUACGGAACG stands 0.56; under GUUCCGUUGGCGUAAUGGUAACGCGUCUCCGUCCUAAGGAGAAGACUGCGGGUUCGAGUCCCGUUCGGAGCG, 0.589; under GUUCCGUUGGCGUAAUGGUAACGCGUCUCCGUACUAAGGAGAAGACUGUGGGUGCGAGUCCCGUUCGGAACG, 0.597.

Regarding GUUCCGUUGGCGUAAUGGUAACGCGUCUCCGUCCUAAGGAGAAGUCUGCGGGUUCGAGUCCUGUACGGAACG, the yeast fitness was determined as 0.876. With GUUCCGUUGGCGUAAUGGUAACGCGUCUCCGUCCUAAGGAGAUGACAGCGGGUUCGAGUCCCGUACGGAACG the figure was 0.605. Turning to GUUCCGUUGGCGUAAUGGUAACGCGUCUCCAUCCUAAGGAGAAGACUGCGGGUUCGACUCCCGUACGGAACG, the yeast fitness was 0.894. Under GUUCCGUUGGCGUAAUGGUAACGCGUCUCCGUCCUACGGAGAAGACUGCAGGUUCGAGUCCCGUCCGGAACG stands at most 0.5.
